bIAP inh: blocks bovine intestinal alkaline phosphatase activity; purified bovine IAP, CDP-star luminescence, 30 min; inhibition, % at 20 µM; 190,000 tested, under 10 active; AID 1019;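 active means over 50% inhibition of intestinal alkaline phosphatase at 20 µM in the single-dose screen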
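Assay system – bovine IAP enzyme · Quantity – bovine IAP at 1/65,000,000 final dilution · Detection – CDP-star luminescence signal · Times – 30 min reaction at room temperature · Also added – CDP-star substrate at 30 µM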
bIAP act: increases bovine intestinal alkaline phosphatase activity; hit rate 0.17% among 200,000; purified bovine IAP, CDP-star luminescence, 30 min; active compounds read high; fold of DMSO-control signal, blank-subtracted; activation factor at 20 µM;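 active means activation factor of 2 or more at 20 µM, a signal rise over negative controls twice the positive control's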
hIAP block: blocks human intestinal alkaline phosphatase; P09923; AID 2544; inhibition, % at 10 µM; hit rate 0.12% among 330,000; purified IAP, CDP-Star luminescence, 30 min;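 active means inhibition reaching a set limit with compound at 10 µM in the primary screen, cut at about 35% in these data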;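 further: plate controls were DMSO wells with enzyme for no effect and no-enzyme buffer wells for full effect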
Target sequence (P09923 whole entry, looked up): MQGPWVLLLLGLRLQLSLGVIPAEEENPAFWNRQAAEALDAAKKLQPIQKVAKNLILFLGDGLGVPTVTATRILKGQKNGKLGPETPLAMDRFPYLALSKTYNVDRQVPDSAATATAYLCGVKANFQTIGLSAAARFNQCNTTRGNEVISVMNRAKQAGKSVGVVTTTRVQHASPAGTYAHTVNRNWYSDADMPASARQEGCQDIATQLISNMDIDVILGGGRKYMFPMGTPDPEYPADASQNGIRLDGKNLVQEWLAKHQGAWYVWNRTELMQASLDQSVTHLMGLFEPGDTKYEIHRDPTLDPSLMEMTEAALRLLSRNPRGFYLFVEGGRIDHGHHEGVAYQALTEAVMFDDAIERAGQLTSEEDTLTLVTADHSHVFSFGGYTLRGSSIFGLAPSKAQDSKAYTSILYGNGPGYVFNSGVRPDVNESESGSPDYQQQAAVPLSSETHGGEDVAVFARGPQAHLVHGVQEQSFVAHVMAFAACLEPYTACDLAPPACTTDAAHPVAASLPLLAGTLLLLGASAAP
hIAP activ: increases human intestinal alkaline phosphatase activity | purified human IAP, CDP-Star luminescence, 30 min; active compounds read high; 1 = vehicle-only enzyme, 0 = enzyme-free background | activation factor at 10 µM | hit rate 0.16% among 330,000 | AID 2524 | P09923;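 active means activation factor of the enzyme at least 2-fold when tested at 20 µM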
mIAP block: blocks mouse intestinal alkaline phosphatase | AID 2806 | purified mouse IAP, CDP-Star luminescence, 30 min | hit rate 0.2% among 330,000 | inhibition, % at 10 µM;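 active means inhibition of at least 40% at 10 µM in the primary screen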;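 further: plate controls were DMSO with enzyme for no effect and no enzyme wells for full effect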
mIAP act: increases mouse intestinal alkaline phosphatase activity; muIAP, CDP-Star luminescence, 30 min; active compounds read high; 1 = vehicle-only enzyme signal, 0 = enzyme-free wells; activation factor at 10 µM; hit rate 0.24% among 330,000;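 active means activation factor of at least 2 at 20 µM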
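System: mouse IAP enzyme. Reagent: CDP-Star chemiluminescent phosphatase substrate. Benchmarks: DMSO wells, no-enzyme wells. Times: 30 min enzyme-substrate-compound incubation at room temperature. Detection: luminescence from enzymatic CDP-Star hydrolysis. Doses: test compounds delivered from DMSO solution.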
Numbers without * were called inactive; i = inactive; x = no result shown. Hits are enriched below; roughly 0.77% of the tested compounds scored in any of these assays.

SMILES	bIAP inh	bIAP act	hIAP block	hIAP activ	mIAP block	mIAP act
Cc1ccc(-n2cc(CN(C)Cc3ncc[nH]3)c(-c3cccc(C)c3)n2)cc1	-253	3.5*	-43	1.4	-4	1
O=C(Nc1ccc(F)cc1)Nc1cccc(Br)c1	x	x	-1	1	-199	3*
CC1CC(C)CN(S(=O)(=O)c2ccc(NC(=O)[C@@H]3CCCN3C(=O)c3cccs3)cc2)C1 (stereo not given in full)	x	x	11	0.89	50*	0.5
CC(C)=CCc1c(O)cc2c(c1O)C(=O)CC(c1ccccc1)O2 (stereo not given)	x	x	14	0.86	7	0.93
CC1CCN(CCc2nc3cc(NC(=O)NC4CCCCC4)ccc3n2C)CC1	-146	2.5*	-3	1	-34	1.3
CCCn1c(SCC(=O)c2ccc3c(c2)OCCO3)n[nH]c1=O	8	0.9	-5	1.1	0	1
Cc1ccc(Nc2nc(-c3ccc(F)cc3)cs2)nc1	x	x	5	0.95	-7	1.1
COc1ccc(C(C(=O)NC2CCCC2)N(Cc2ccc(C)cc2)C(=O)c2ccn[nH]2)cc1OC (stereo not given)	-175	2.7*	-1	1	-87	1.9
Cc1onc(-c2ccccc2)c1NC(=O)Nc1ccc(OC(F)F)cc1	x	x	0	1	-100	2*
COc1ccccc1NC(=O)C1C2CCCCC21 (stereo not given)	17	0.8	15	0.85	9	0.91
CCN(CC(=O)Nc1c(F)cccc1F)C(=O)C1CC(=O)N(c2ccccc2OC)C1 (stereo not given)	x	x	-17	1.2	-8	1.1
OC[C@@H]1[C@@H](c2ccc(Cl)cc2)C(c2ccc(F)cc2)=NN1c1ccccc1	x	x	x	x	-102	2*
S=C(NCc1ccccc1)NC1CCCc2ccccc21 (stereo not given)	-3	1	-4	1	-157	2.6*
CCOC(=O)c1ccc(NC(=O)NCc2ccccc2OC)cc1	-16	1.2	-32	1.3	-135	2.4*
CCCCC(=O)NC(=S)Nc1ccccc1C(=O)Nc1ccccc1	4	1	-1	1	5	0.95
NNC(=O)c1oc2ccccc2c1-n1cccc1	-10	1.1	6	0.94	-6	1.1
COc1ccc(NC(=O)C2CCC(CNc3c(N4CCC(C)CC4)c(=O)c3=O)CC2)cc1OC (stereo not given)	-206	3.1*	18	0.82	0	1
O=C(CSc1nc2ccccc2n1CC(=O)N1CCCC1)Nc1nccs1	-6	1.1	27	0.73	4	0.96
Cc1[nH]c2ccc(-c3nnc(SCC(=O)c4ccc(F)cc4)o3)cc2c1C	2	1	-18	1.2	57*	0.43
Cc1ccc(-n2c(C)cc(C3N=C(N)Nc4nc5ccccc5n43)c2C)c(C)c1 (stereo not given)	i	7*	-18	1.2	-84	1.8
CCC(NC(=O)CCC(=O)N1CCN(S(=O)(=O)c2ccc(C)cc2)CC1)c1ccc(C)cc1 (stereo not given)	x	x	6	0.94	-5	1
Cc1ccc(NC(=O)Nc2ccc(F)cc2)cc1Cl	9	0.9	-4	1	-103	2*
Cc1ccc(Cl)cc1NC(=S)NCCCSC1CCCCC1	x	0.4	-4	1	-211	3.1*
Cc1ccsc1C(=O)Nc1ccc2c(c1)OCCO2	-110	2.1*	6	0.94	-4	1
CCOc1ccc(N2C(=O)C3CC(C)=C(C)CC3C2=O)c([N+](=O)[O-])c1 (stereo not given)	4	1	20	0.8	-2	1
SMILES	bIAP inh	bIAP act	hIAP block	hIAP activ	mIAP block	mIAP act
COc1ccccc1CNC(=O)c1cc(-c2ccccc2)nn1Cc1cc(C)no1	x	x	2	0.98	-57	1.6
O=C(CS(=O)(=O)c1ccc(Cl)c(Cl)c1)Nc1ccccc1Cl	25	0.8	6	0.94	-6	1.1
C[C@H](CO)N1C[C@H](C)[C@H](CN(C)S(=O)(=O)c2ccccc2)Oc2ccc(NC(=O)NC3CCCCC3)cc2CC1=O	x	x	0	1	-171	2.7*
Cc1ccc2c(c1)C1NC(=S)NC(C)(O2)C1C(=O)Nc1ccc(Cl)cc1 (stereo not given)	1	1	3	0.97	-102	2*
COc1ccc(NS(=O)(=O)c2cc(NC(=O)c3ccco3)ccc2N2CCCCC2)cc1	-15	1.1	-14	1.1	9	0.91
CCN(CC)S(=O)(=O)c1ccc(N2CCN(C)CC2)c(NC(=O)Nc2ccc(C)cc2)c1	x	x	-77	1.8	-101	2*
O=C(O)CCCCCn1c(O)c(C=C2N=c3ccccc3=N2)sc1=S	24	0.8	-30	1.3	40*	0.6
Cc1ccccc1CN1CCCNC1=O	3	1	-4	1	2	0.97
CCOc1ccc(CCNC(=O)CCNS(=O)(=O)c2ccc(Br)cc2)cc1OCC	x	x	-5	1.1	6	0.94
COCCNC(=O)/C=C/c1c(Cl)cccc1Cl	7	0.9	35*	0.65	5	0.95
O=C(O)COc1ccccc1Cc1ccccc1	4	1	-11	1.1	3	0.97
COc1cnc(SCc2ccc(Cl)cc2Cl)nc1Cl	26	0.7	11	0.89	9	0.91
COc1ccc(CC(=O)NNC(=O)c2cc(C)[nH]n2)cc1	x	x	-43	1.4	21	0.79
Cc1ccc(-c2cc(C(=O)Nc3cc(C)ccc3C)[nH]n2)c(O)c1	9	0.9	-49	1.5	4	0.96
CCOc1ccc(CCNC(=O)c2ccc3c(c2)NC(=O)C2CCCN32)cc1OCC (stereo not given)	x	x	8	0.92	-103	2*
C[C@H](CO)N1C[C@H](C)[C@@H](CN(C)S(=O)(=O)c2ccc(F)cc2)Oc2ccc(NC(=O)Nc3ccc4c(c3)OCO4)cc2C1=O	x	x	-10	1.1	-147	2.5*
Cc1noc(C)c1COC(=O)c1ccc(-c2nc3ccccc3s2)s1	2	1	-2	1	42*	0.58
O=C(CCN1C(=O)/C(=C/c2ccccc2)SC1=S)NC1CCS(=O)(=O)C1 (stereo not given)	x	x	-31	1.3	5	0.95
